According to ChEMBL document CHEMBL3808334, “Synthesis and in vitro evaluation of novel triazine analogues as anticancer agents and their interaction studies with bovine serum albumin” (Eur J Med Chem, 2016):

Key:
Assay type in all cases: functional
[1] = test system: NCI-H226; test: Growth inhibition of human NCI-H226 cells assessed as cell growth at 10^-4 M incubated for 48 hrs by sulforhodamine B assay; conditions: NCI-H226, 48 h, read-out: Activity
[2] = Growth inhibition of human CNS cancer cells incubated for 48 hrs by sulforhodamine B assay; conditions: Cancer cell lines; for CC50: read-out: LC50 (the source's name)
Method in brief: (§1)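 Five-dose assay: five concentrations from 10-fold or ½-log serial dilutions. Cells are plated at 5,000–40,000 per well according to doubling time, grown 24 h, then exposed 48 h at 37 °C, 5% CO₂. Fixed with cold 50% TCA (final addition) for 60 min at 4 °C and stained with 0.4% SRB in 1% acetic acid. Bound dye is solubilized in 10 mM Tris base and read at 515 nm. GI₅₀ is where [(Ti−Tz)/(C−Tz)]×100 = 50, with a time-zero plate as Tz.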

[3] = test system: ACHN; test: Growth inhibition of human ACHN cells assessed as cell growth at 10^-6 M incubated for 48 hrs by sulforhodamine B assay; conditions: read-out: Activity; method in brief: as §1
[4] = Growth inhibition of human Caki1 cells assessed as cell growth at 10^-7 M incubated for 48 hrs by sulforhodamine B assay; conditions: CAKI-1, 48 h, read-out: Activity
Method in brief: (§2)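 Cells seeded at 5,000–40,000/well according to doubling time and preincubated 24 h at 37 °C, 5% CO2. Time-zero plates were TCA-fixed. DMSO concentrate was diluted in medium with 50 µg/ml gentamicin to give five concentrations (10-fold or ½ log steps), then exposed 48 h. Cells were TCA-fixed, stained with 0.4% SRB and read at 515 nm. Percent growth was taken against time-zero and control; GI50, TGI and LC50 derived.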

[5] = Growth inhibition of human RXF393 cells assessed as cell growth at 10^-6 M incubated for 48 hrs by sulforhodamine B assay; conditions: RXF 393, 48 h, read-out: Activity
[6] = Growth inhibition of human UACC62 cells assessed as cell growth at 10^-5 M incubated for 48 hrs by sulforhodamine B assay; conditions: UACC-62, 48 h, read-out: Activity
[7] = test system: K562; test: Growth inhibition of human K562 cells assessed as cell growth at 10 uM incubated for 48 hrs by sulforhodamine B assay; conditions: K562, 48 h, read-out: Activity
[8] = test system: M14; test: Growth inhibition of human M14 cells assessed as cell growth at 10^-7 M incubated for 48 hrs by sulforhodamine B assay; conditions: M14, 48 h, read-out: Activity
[9] = test system: ACHN; test: Growth inhibition of human ACHN cells assessed as cell growth at 10 uM incubated for 48 hrs by sulforhodamine B assay; conditions: read-out: Activity
Method in brief: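 One-dose screen at 10 µM final. Cells are plated at 5,000–40,000 per well according to doubling time and preincubated 24 h at 37 °C, 5% CO₂. Compound (DMSO stock diluted in medium with 50 µg/ml gentamicin) is then added for 48 h. Growth percent is read by sulforhodamine B staining, absorbance at 515 nm.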

[10] = Growth inhibition of human SNB19 cells incubated for 48 hrs by sulforhodamine B assay; conditions: SNB-19, 48 h
Method in brief: (§3)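 Cells were plated at 5,000–40,000 per well according to doubling time and preincubated 24 h at 37 °C in 5% CO2; time-zero plates were then TCA-fixed. Five concentrations (10-fold or ½-log dilutions, DMSO stock) were incubated 48 h. Cells were TCA-fixed, stained with 0.4% SRB and read at 515 nm. GI50 was taken where [(Ti−Tz)/(C−Tz)]×100 = 50.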

[11] = Growth inhibition of human BT549 cells assessed as cell growth at 10^-8 M incubated for 48 hrs by sulforhodamine B assay; conditions: BT-549, 48 h, read-out: Activity; method in brief: as §1
[12] = Growth inhibition of human HOP62 cells assessed as cell growth at 10^-6 M incubated for 48 hrs by sulforhodamine B assay; conditions: HOP-62, 48 h, read-out: Activity
[13] = test system: SK-MEL-5; test: Growth inhibition of human SK-MEL-5 cells assessed as cell growth at 10^-4 M incubated for 48 hrs by sulforhodamine B assay; conditions: SK-MEL-5, 48 h, read-out: Activity
[14] = Growth inhibition of human SNB19 cells assessed as cell growth at 10^-6 M incubated for 48 hrs by sulforhodamine B assay; conditions: SNB-19, 48 h, read-out: Activity
[15] = Growth inhibition of human OVCAR4 cells assessed as cell growth at 10^-6 M incubated for 48 hrs by sulforhodamine B assay; conditions: OVCAR-4, 48 h, read-out: Activity
[16] = Growth inhibition of human TK10 cells assessed as cell growth at 10^-8 M incubated for 48 hrs by sulforhodamine B assay; conditions: TK-10, 48 h, read-out: Activity
[17] = test system: HT-29; test: Growth inhibition of human HT-29 cells assessed as cell growth at 10^-7 M incubated for 48 hrs by sulforhodamine B assay; conditions: HT-29, 48 h, read-out: Activity
[18] = test system: K562; test: Growth inhibition of human K562 cells incubated for 48 hrs by sulforhodamine B assay; conditions: K562, 48 h; method in brief: as §3
[19] = test system: NCI-H226; test: Growth inhibition of human NCI-H226 cells assessed as cell growth at 10^-7 M incubated for 48 hrs by sulforhodamine B assay; conditions: NCI-H226, 48 h, read-out: Activity
[20] = test system: SK-MEL-28; test: Growth inhibition of human SK-MEL-28 cells assessed as cell growth at 10^-7 M incubated for 48 hrs by sulforhodamine B assay; conditions: SK-MEL-28, 48 h, read-out: Activity
[21] = test system: NCI-H226; test: Growth inhibition of human NCI-H226 cells incubated for 48 hrs by sulforhodamine B assay; conditions: NCI-H226, 48 h; method in brief: as §3
[22] = Growth inhibition of human OVCAR4 cells assessed as cell growth at 10^-8 M incubated for 48 hrs by sulforhodamine B assay; conditions: OVCAR-4, 48 h, read-out: Activity
[23] = test system: SN12C; test: Growth inhibition of human SN12C cells assessed as cell growth at 10^-6 M incubated for 48 hrs by sulforhodamine B assay; conditions: read-out: Activity
[24] = Growth inhibition of human Hs 578T cells assessed as cell growth at 10^-4 M incubated for 48 hrs by sulforhodamine B assay; conditions: read-out: Activity
[25] = test system: NCI-H460; test: Growth inhibition of human NCI-H460 cells assessed as cell growth at 10^-6 M incubated for 48 hrs by sulforhodamine B assay; conditions: NCI-H460, 48 h, read-out: Activity
[26] = Growth inhibition of human COLO205 cells assessed as cell growth at 10^-7 M incubated for 48 hrs by sulforhodamine B assay; conditions: COLO 205, 48 h, read-out: Activity; method in brief: as §2
[27] = Growth inhibition of human SKOV3 cells assessed as cell growth at 10^-4 M incubated for 48 hrs by sulforhodamine B assay; conditions: SK-OV-3, 48 h, read-out: Activity
[28] = read-out: LC50 (the source's name)
[29] = read-out: pLC50 (the source's name) (converted)

SMILES: c1ccc(-c2nc(Nc3ccc(-c4nc5ccccc5[nH]4)cc3)nc(N3CCOCC3)n2)cc1
- growth at 100 µM [1]: -59%
- GI50 [2]: 1.41 µM
- TGI [2]: 3.04 µM
- CC50 [2]: 5.98 µM
- growth at 1 µM [3]: 64%
- growth at 0.1 µM [4]: 86%
- growth at 1 µM [5]: 30%
- growth at 10 µM [6]: -71%
- growth at 10 µM [7]: -30.1%
- growth at 0.1 µM [8]: 103%
- growth at 10 µM [9]: -58.9%
- GI50 ([10]; read-out: GI50): 1.96 µM
- TGI ([10]; read-out: TGI): 4.32 µM
- GI50 ([10]; read-out: pGI50 (converted)): 1.95 µM
- TGI ([10]; read-out: pTGI (converted)): 4.37 µM
- growth at 0.01 µM [11]: 99%
- growth at 1 µM [12]: 89%
- growth at 100 µM [13]: -91%
- growth at 1 µM [14]: 92%
- growth at 1 µM [15]: 93%
- growth at 0.01 µM [16]: 99%
- growth at 0.1 µM [17]: 108%
- GI50 ([18]; read-out: GI50): 0.295 µM
- CC50 [18, 28]: 8.31 µM
- TGI ([18]; read-out: TGI): 0.959 µM
- GI50 ([18]; read-out: pGI50 (converted)): 0.295 µM
- CC50 [18, 29]: 8.32 µM
- TGI ([18]; read-out: pTGI (converted)): 0.955 µM
- growth at 0.1 µM [19]: 120%
- growth at 0.1 µM [20]: 97%
- GI50 ([21]; read-out: GI50): 2.4 µM
- CC50 [21, 28]: 8.75 µM
- TGI ([21]; read-out: TGI): 4.58 µM
- GI50 ([21]; read-out: pGI50 (converted)): 2.4 µM
- CC50 [21, 29]: 8.71 µM
- TGI ([21]; read-out: pTGI (converted)): 4.57 µM
- growth at 0.01 µM [22]: 104%
- growth at 1 µM [23]: 85%
- growth at 100 µM [24]: -43%
- growth at 1 µM [25]: 45%
- growth at 0.1 µM [26]: 91%
- growth at 100 µM [27]: -100%

SMILES: Fc1ccc(-c2nc(Nc3ccc(-c4nc5ccccc5[nH]4)cc3)nc(N3CCOCC3)n2)cc1
- growth at 100 µM [1]: -50%
- GI50 [2]: 2.23 µM
- TGI [2]: 11.8 µM
- CC50 [2]: 8.47 µM
- growth at 1 µM [3]: 82%
- growth at 0.1 µM [4]: 97%
- growth at 1 µM [5]: 24%
- growth at 10 µM [6]: -70%
- growth at 10 µM [7]: -22%
- growth at 0.1 µM [8]: 99%
- growth at 10 µM [9]: 9%
- GI50 ([10]; read-out: GI50): 3.49 µM
- CC50 [10, 28]: > 100 µM
- TGI ([10]; read-out: TGI): > 100 µM
- GI50 ([10]; read-out: pGI50 (converted)): 3.47 µM
- CC50 [10, 29]: > 100 µM
- TGI ([10]; read-out: pTGI (converted)): > 100 µM
- growth at 0.01 µM [11]: 94%
- growth at 1 µM [12]: 90%
- growth at 100 µM [13]: -90%
- growth at 1 µM [14]: 92%
- growth at 1 µM [15]: 96%
- growth at 0.01 µM [16]: 91%
- growth at 0.1 µM [17]: 96%
- GI50 ([18]; read-out: GI50): 2.45 µM
- CC50 [18, 28]: > 100 µM
- GI50 ([18]; read-out: pGI50 (converted)): 2.45 µM
- CC50 [18, 29]: > 100 µM
- growth at 0.1 µM [19]: 111%
- growth at 0.1 µM [20]: 91%
- GI50 ([21]; read-out: GI50): 3.32 µM
- CC50 [21, 28]: > 100 µM
- TGI ([21]; read-out: TGI): 8.6 µM
- GI50 ([21]; read-out: pGI50 (converted)): 3.31 µM
- CC50 [21, 29]: > 100 µM
- TGI ([21]; read-out: pTGI (converted)): 8.51 µM
- growth at 0.01 µM [22]: 99%
- growth at 1 µM [23]: 89%
- growth at 100 µM [24]: -3%
- growth at 1 µM [25]: 97%
- growth at 0.1 µM [26]: 99%
- growth at 100 µM [27]: -49%

SMILES: c1ccc2[nH]c(-c3ccc(Nc4nc(N5CCCCC5)nc(N5CCOCC5)n4)cc3)nc2c1
- growth at 100 µM [1]: -36%
- GI50 [2]: 2.54 µM
- TGI [2]: 23.2 µM
- CC50 [2]: 46.6 µM
- growth at 1 µM [3]: 90%
- growth at 0.1 µM [4]: 86%
- growth at 1 µM [5]: 46%
- growth at 10 µM [6]: -53%
- growth at 10 µM [7]: -6.74%
- growth at 0.1 µM [8]: 95%
- growth at 10 µM [9]: 22.9%
- GI50 ([10]; read-out: GI50): 3.73 µM
- CC50 [10, 28]: > 100 µM
- TGI ([10]; read-out: TGI): 81.9 µM
- GI50 ([10]; read-out: pGI50 (converted)): 3.72 µM
- CC50 [10, 29]: > 100 µM
- TGI ([10]; read-out: pTGI (converted)): 81.3 µM
- growth at 0.01 µM [11]: 94%
- growth at 1 µM [12]: 90%
- growth at 100 µM [13]: -95%
- growth at 1 µM [14]: 99%
- growth at 1 µM [15]: 93%
- growth at 0.01 µM [16]: 96%
- growth at 0.1 µM [17]: 105%
- GI50 ([18]; read-out: GI50): 2.84 µM
- CC50 [18, 28]: > 100 µM
- GI50 ([18]; read-out: pGI50 (converted)): 2.82 µM
- CC50 [18, 29]: > 100 µM
- growth at 0.1 µM [19]: 84%
- growth at 0.1 µM [20]: 100%
- GI50 ([21]; read-out: GI50): 3.2 µM
- CC50 [21, 28]: > 100 µM
- TGI ([21]; read-out: TGI): 17.7 µM
- GI50 ([21]; read-out: pGI50 (converted)): 3.16 µM
- CC50 [21, 29]: > 100 µM
- TGI ([21]; read-out: pTGI (converted)): 17.8 µM
- growth at 0.01 µM [22]: 101%
- growth at 1 µM [23]: 100%
- growth at 100 µM [24]: -12%
- growth at 1 µM [25]: 98%
- growth at 0.1 µM [26]: 104%
- growth at 100 µM [27]: -67%
